Measurements: ChEMBL document CHEMBL3797202, “Novel Oxindole Sulfonamides and Sulfamides: EPZ031686, the First Orally Bioavailable Small Molecule SMYD3 Inhibitor” (ACS Med Chem Lett, 2016)

Legend:
[1] = target: T1, Histone-lysine N-methyltransferase SETD7 (Homo sapiens) (UniProt Q8WTS6); assay: Inhibition of SETD7 (unknown origin) at 10 uM relative to control
T1 sequence (whole entry): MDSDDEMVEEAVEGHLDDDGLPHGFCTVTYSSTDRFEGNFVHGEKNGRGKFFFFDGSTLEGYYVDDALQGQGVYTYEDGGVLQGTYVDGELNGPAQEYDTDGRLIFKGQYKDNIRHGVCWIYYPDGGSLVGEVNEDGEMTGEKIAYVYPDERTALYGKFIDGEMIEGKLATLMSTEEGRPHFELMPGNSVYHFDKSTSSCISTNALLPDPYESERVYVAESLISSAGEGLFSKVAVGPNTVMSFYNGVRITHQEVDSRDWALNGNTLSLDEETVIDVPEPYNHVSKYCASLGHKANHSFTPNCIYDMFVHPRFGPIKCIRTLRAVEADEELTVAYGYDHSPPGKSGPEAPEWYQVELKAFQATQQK

[2] = target: Histone-lysine N-methyltransferase SETDB1 (Homo sapiens) (UniProt Q15047); assay: Inhibition of SETDB1 (unknown origin) at 10 uM relative to control
[3] = target: T2, Histone-lysine N-methyltransferase SMYD3 (Homo sapiens, UniProt Q9H7B4); assay: Inhibition of full length N-terminal His-tagged SMYD3 (1 to 428 residues) (unknown origin) expressed in Escherichia coli using N-terminal GST-tagged MEKK2 as substrate preincubated for 30 mins followed by substrate addition by scintillation proximity assay in presence of [3H]SAM
T2 sequence (Q9H7B4 whole entry): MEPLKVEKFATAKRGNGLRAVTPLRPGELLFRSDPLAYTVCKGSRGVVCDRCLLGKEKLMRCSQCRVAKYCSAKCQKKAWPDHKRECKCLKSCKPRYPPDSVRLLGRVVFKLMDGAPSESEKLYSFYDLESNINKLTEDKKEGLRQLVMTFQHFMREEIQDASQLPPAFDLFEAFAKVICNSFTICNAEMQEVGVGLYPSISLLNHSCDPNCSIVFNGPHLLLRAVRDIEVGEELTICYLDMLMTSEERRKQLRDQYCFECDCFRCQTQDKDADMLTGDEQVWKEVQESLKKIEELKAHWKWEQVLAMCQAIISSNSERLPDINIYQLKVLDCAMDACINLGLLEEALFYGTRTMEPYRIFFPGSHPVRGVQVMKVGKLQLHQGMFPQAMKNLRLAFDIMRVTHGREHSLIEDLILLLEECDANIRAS

[4] = target: T2, Histone-lysine N-methyltransferase SMYD3; assay: Non-competitive inhibition of full length N-terminal His-tagged SMYD3 (1 to 428 residues) (unknown origin) expressed in Escherichia coli using varying N-terminal GST-tagged MEKK2 substrate and fixed SAM levels preincubated for 30 mins followed by substrate addition by filter plate assay
[5] = target: T2, Histone-lysine N-methyltransferase SMYD3; assay: Non-competitive inhibition of full length N-terminal His-tagged SMYD3 (1 to 428 residues) (unknown origin) expressed in Escherichia coli using fixed N-terminal GST-tagged MEKK2 substrate and varying SAM levels preincubated for 30 mins followed by substrate addition by filter plate assay
[6] = Efflux ratio of apparent permeability in human Caco2 cells at 10 uM incubated for 120 mins by LC-MS/MS analysis; type: ADME, cell-based; conditions: Caco-2
Method in brief: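 Permeability in Caco-2 cells, measured apical-to-basolateral as P_app (×10⁻⁶ cm/s). An efflux ratio is reported as the index of active efflux. This is part of an in vitro ADME screen run before mouse PK studies.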

[7] = Clearance in CD1 mouse at 1 mg/kg, iv as bolus dose measured up to 24 hrs by LC-MS/MS analysis; type: ADME, organism-based; conditions: in vivo
Method in brief: (§1)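 Male CD-1 mice received a single bolus: 1 mg/kg i.v., or 5 or 50 mg/kg p.o. Values are mean ± SD, n = 3. […] Bioavailability was determined separately for each oral dose.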

[8] = Renal clearance in CD1 mouse at 1 mg/kg, iv as bolus dose measured up to 24 hrs by LC-MS/MS analysis; type: ADME, organism-based, Kidney; conditions: in vivo; method in brief: as §1
[9] = Volume of distribution at steady state in CD1 mouse at 1 mg/kg, iv as bolus dose measured up to 24 hrs by LC-MS/MS analysis; type: ADME, organism-based; conditions: in vivo, read-out: Vdss; method in brief: as §1
[10] = Terminal half life in CD1 mouse at 1 mg/kg, iv as bolus dose by LC-MS/MS analysis; type: ADME, organism-based; conditions: in vivo, read-out: beta t1/2 (converted); method in brief: as §1
[11] = AUC (0 to last) in CD1 mouse at 1 mg/kg, iv as bolus dose measured up to 24 hrs by LC-MS/MS analysis; type: ADME, organism-based; set-up: dose 1 mg/kg, time 0 - last, route intravenous; conditions: in vivo; method in brief: as §1
[12] = AUC (0 to infinity) in CD1 mouse at 1 mg/kg, iv as bolus dose measured up to 24 hrs by LC-MS/MS analysis; type: ADME, organism-based; set-up: dose 1 mg/kg, route intravenous, time infinity; conditions: in vivo; method in brief: as §1
[13] = Terminal half life in CD1 mouse at 5 mg/kg, administered through oral gavage by LC-MS/MS analysis; type: ADME, organism-based; conditions: in vivo, read-out: beta t1/2 (converted); method in brief: as §1
[14] = Tmax in CD1 mouse at 5 mg/kg, administered through oral gavage by LC-MS/MS analysis; type: ADME, organism-based; conditions: in vivo; method in brief: as §1
[15] = Cmax in CD1 mouse at 5 mg/kg, administered through oral gavage measured up to 24 hrs by LC-MS/MS analysis; type: ADME, organism-based; set-up: dose 5 mg/kg, route oral; conditions: in vivo; method in brief: as §1
[16] = AUC (0 to last) in CD1 mouse at 5 mg/kg, administered through oral gavage measured up to 24 hrs by LC-MS/MS analysis; type: ADME, organism-based; set-up: dose 5 mg/kg, route oral, time 0 - last; conditions: in vivo; method in brief: as §1
[17] = AUC (0 to infinity) in CD1 mouse at 5 mg/kg, administered through oral gavage measured up to 24 hrs by LC-MS/MS analysis; type: ADME, organism-based; set-up: dose 5 mg/kg, time infinity, route oral; conditions: in vivo; method in brief: as §1
[18] = Oral bioavailability in CD1 mouse at 5 mg/kg measured up to 24 hrs by LC-MS/MS analysis; type: ADME, organism-based; conditions: in vivo; method in brief: as §1
[19] = Terminal half life in CD1 mouse at 50 mg/kg, administered through oral gavage by LC-MS/MS analysis; type: ADME, organism-based; conditions: in vivo, read-out: beta t1/2 (converted); method in brief: as §1
[20] = Tmax in CD1 mouse at 50 mg/kg, administered through oral gavage by LC-MS/MS analysis; type: ADME, organism-based; conditions: in vivo; method in brief: as §1
[21] = Cmax in CD1 mouse at 50 mg/kg, administered through oral gavage measured up to 24 hrs by LC-MS/MS analysis; type: ADME, organism-based; set-up: dose 50 mg/kg, route oral; conditions: in vivo; method in brief: as §1
[22] = AUC (0 to last) in CD1 mouse at 50 mg/kg, administered through oral gavage measured up to 24 hrs by LC-MS/MS analysis; type: ADME, organism-based; set-up: dose 50 mg/kg, route oral, time 0 - last; conditions: in vivo; method in brief: as §1
[23] = AUC (0 to infinity) in CD1 mouse at 50 mg/kg, administered through oral gavage measured up to 24 hrs by LC-MS/MS analysis; type: ADME, organism-based; set-up: dose 50 mg/kg, time infinity, route oral; conditions: in vivo; method in brief: as §1
[24] = Oral bioavailability in CD1 mouse at 50 mg/kg measured up to 24 hrs by LC-MS/MS analysis; type: ADME, organism-based; conditions: in vivo; method in brief: as §1
[25] = Drug excretion in CD1 mouse urine at 1 mg/kg, iv as bolus dose after 24 hrs by LC-MS/MS analysis; type: ADME, organism-based; conditions: read-out: Drug excretion; method in brief: as §1

O=C1Cc2cc(C(=O)N[C@H]3C[C@H]4CC[C@@H](C3)N4S(=O)(=O)N3CCC(NCc4ccccc4)CC3)c(Cl)cc2N1
inhibition [1]: < 30%
inhibition [2]: < 30%

O=C1Cc2cc(C(=O)N[C@H]3C[C@H]4CC[C@@H](C3)N4S(=O)(=O)CC3CCN(CCCC(F)(F)F)CC3)c(Cl)cc2N1
IC50 [3]: 3 nM
inhibition [1]: < 30%
inhibition [2]: < 30%
Ki [4]: 1.1 nM
Ki [5]: 1.2 nM
efflux ratio at 2 h, 10 µM [6]: 41
clearance [7]: 27 mL/min/kg
CL renal at 24 h [8]: 5.3 mL/min/kg
Vd [9]: 2.3 L/kg
half-life [10]: 1.7 h
AUC(0-t) at 24 h [11]: 603 ng·h/mL
AUC(0-inf) [12]: 616 ng·h/mL
half-life [13]: 2.7 h
Tmax [14]: 0.89 h
Cmax [15]: 345 ng/mL
AUC(0-t) at 24 h [16]: 1280 ng·h/mL
AUC(0-inf) [17]: 1480 ng·h/mL
bioavailability [18]: 48%
half-life [19]: 2.2 h
Tmax [20]: 1.3 h
Cmax [21]: 4690 ng/mL
AUC(0-t) at 24 h [22]: 21200 ng·h/mL
AUC(0-inf) [23]: 21200 ng·h/mL
bioavailability [24]: 69%
dose excreted at 24 h [25]: 20%
